# Rows were chosen to be rich in hits. Some 2.3% of all compounds tested hit in one or more screens of this group.
# Rtt109 HAT inh: C. albicans Rtt109 histone acetyltransferase inhibition. Q5AAJ8. purified Rtt109/Vps75, ThioGlo CoA-SH fluorescence, 4 h. inhibition, % at 34.9 µM. hit rate 0.16% among 330,000. AID 540336;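 active means inhibition of at least 50% in every replicate; inconclusive means best replicate reaches 50% inhibition but some replicates fall short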
# Target sequence (Q5AAJ8 whole entry, looked up): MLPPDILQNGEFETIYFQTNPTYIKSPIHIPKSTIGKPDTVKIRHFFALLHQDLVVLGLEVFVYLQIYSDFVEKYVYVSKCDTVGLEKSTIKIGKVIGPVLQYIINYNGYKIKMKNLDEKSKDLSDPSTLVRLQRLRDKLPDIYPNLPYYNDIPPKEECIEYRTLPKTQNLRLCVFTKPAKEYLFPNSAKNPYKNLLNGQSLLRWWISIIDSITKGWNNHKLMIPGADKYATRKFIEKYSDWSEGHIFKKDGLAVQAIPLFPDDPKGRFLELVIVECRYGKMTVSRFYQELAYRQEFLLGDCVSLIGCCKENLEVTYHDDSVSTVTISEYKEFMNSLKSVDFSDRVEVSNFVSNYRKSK
# Env fusion inh: HIV envelope-mediated fusion inhibition; HeLa-JRFL Env/CEM21 cell fusion, luciferase; AID 651610; inhibition, % at 12.3 µM; hit rate 1.1% among 360,000;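 active means mean replicate inhibition score of at least 50 and every replicate individually at or above 50; inconclusive means only one of the two criteria met; inactive means mean below 50 and not all replicates reaching 50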;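 further: 0% = plate neutral controls and 100% = maraviroc near 300 nM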
# Arrestin-AP2 inh: human beta-arrestin and AP2 interaction inhibition; hit rate 0.31% among 340,000; AID 504490; inhibition, % at 10 µM; FITC-arrestin peptide / GST-AP2 beads, flow cytometry; AP2 beta2 appendage carries R879A mutation;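 active means inhibition above a set limit, near 3 SD of compounds lacking own fluorescence, cut at about 54% in these data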;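 further: plate controls were DMSO wells for no effect and 5 µM unlabelled arrestin peptide for full effect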
#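 System: GST-AP2 R879A glutathione beads | Also added: FITC-arrestin peptide, 50 nM | Times: 12 min plus 1 h, RT | Signal: Bead flow cytometry, FITC channel | Buffer or medium: PBS with 0.05% Tween 20 and 0.1% BSA | Read-out basis: Percent drop in bead-associated FITC signal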
# PfHsp90 set2: inhibits growth of yeast expressing Plasmodium falciparum Hsp90 | S. cerevisiae expressing PfHsp90, BacTiter-Glo ATP, 48 h; yeast lacking PDR1 and PDR3 efflux regulators | inhibition, % at 9.4 µM | hit rate 0.32% among 310,000 | AID 504621;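 active means every replicate shows inhibition above about 80%, whatever the replicate mean, limit read from the data; inconclusive means mean inhibition reaches the set limit but some replicate falls short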;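 further: 0% = DMSO neutral controls and 100% = 20 µM radicicol positive controls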
# N-glyco inh: blocks N-linked glycosylation in D54 reporter cells | D54 ERlucT glycosylation luciferase reporter, 24 h; percent of 100 nM tunicamycin response | reporter increase, % at 12.5 µM | hit rate 0.23% among 360,000;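 active means mean luciferase reporter signal, scaled so untreated is 0 and the glycosylation-blocking control 100, at or above a set limit in every replicate; inconclusive means mean reaches the limit but not every replicate does; inactive means mean below the limit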;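 further: luciferase carries N-glycosylation sites so blocking glycosylation raises the light; 0% = median of neutral control wells and 100% = median of 100 nM tunicamycin wells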
# PAX8 inh HTS: PAX8 transcriptional activity inhibition; AID 652154; hit rate 1.2% among 360,000; inhibition, % at 12.6 µM; RMG-I TPO-luciferase reporter, SteadyGlo, 24 h;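 active means mean replicate inhibition at least 60% with every replicate also reaching 60%; inconclusive means only one of the two criteria is met; inactive means mean below 60% and not all replicates reaching 60%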;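 further: luciferase light reporting Pax8 driven TPO promoter activity; plate controls were median of neutral control wells for no effect and mitoxantrone controls for full effect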
# The depositor's hits bear a star; ? = inconclusive; . = not tested or not shown; ! = not active in a repeat; [ ] = remark or other dose.
SMILES,Rtt109 HAT inh,Env fusion inh,Arrestin-AP2 inh,PfHsp90 set2,N-glyco inh,PAX8 inh HTS
CCc1ccc(Oc2coc3cc(OCC(=O)Nc4cc(C)ccc4C)ccc3c2=O)cc1,2,-23,21,-8,66*,3
C[C@@H]1CCCCO[C@H](CN(C)C(=O)Nc2ccc(C(F)(F)F)cc2)[C@@H](C)CN([C@@H](C)CO)C(=O)c2cc(NC(=O)Nc3ccc(C(F)(F)F)cc3)ccc2O1,.,?,.,.,.,89*
C[C@H]1CN([C@@H](C)CO)C(=O)c2cc(NC(=O)Cc3ccccc3)ccc2O[C@@H]1CN(C)Cc1ccc(C(F)(F)F)cc1,.,25[16.7 µM],.,.,.,67*
C[C@H](CO)N1C[C@H](C)[C@@H](CN(C)CC2CC2)Oc2ccc(NC(=O)CCCN(C)C)cc2C1=O,.,-11[16.7 µM],.,.,.,-28
C[C@H]1CCCCO[C@@H](CN(C)Cc2ccccc2)[C@@H](C)CN([C@@H](C)CO)C(=O)c2cc(NC(=O)Nc3ccc(F)cc3)ccc2O1,.,70*[16.7 µM],.,.,.,49
CO[C@@H]1CN(C)C(=O)c2ccc(NC(C)=O)cc2OC[C@H](C)N(Cc2cncnc2)C[C@H]1C,.,-3[16.7 µM],.,.,.,.
O=C1C=CC(=O)N1c1ccc2ccccc2c1,-9,1,8,116*,5,-9
C[C@H]1CCCCO[C@@H](CN(C)S(=O)(=O)c2cccs2)[C@@H](C)CN([C@@H](C)CO)C(=O)c2cc(NC(=O)Nc3ccc(C(F)(F)F)cc3)ccc2O1,.,20[16.7 µM],.,.,.,59
Cc1nc2ccc(NC(=O)c3ccc(Cl)c(S(=O)(=O)N(C)c4ccccc4)c3)cc2s1,1,74*,20,-13,-11,43
COc1ccc2cc3c(N)nn(C(=O)c4cccc(F)c4)c3nc2c1,7,?,39,-20,-9,-14
O=C(N[C@@H]1CC[C@H](CCNS(=O)(=O)c2ccc(F)cc2)O[C@@H]1CO)C1CC1,.,59*[16.7 µM],.,.,.,-11
C=CCn1c(SCC(=O)Nc2ccc(F)cc2F)nc2c([nH]c3ccccc32)c1=O,-9,13,13,13,.,.
COc1ccc(S(=O)(=O)N2CCC(NC(=O)OCc3c(Cl)cccc3Cl)CC2)cc1,5,-103,-8,-1,-2,29
CCN(CC)C(=O)c1ncn2c1C(=O)NC[C@@H]2C,.,117*,.,.,.,0
Cn1nnnc1Sc1ncnc2scc(-c3ccc([N+](=O)[O-])cc3)c12,0,-122,1,11,-21,108*
Clc1ccccc1C=NNc1ccccn1,-1,-33,-4,12,1,1
COc1ccc(Cn2nnnc2C(c2cc3cc(C)cc(C)c3[nH]c2=O)N2CCOCC2)cc1 (centres undefined),-1,131*,3,14,4,.
Cc1c(NC(=O)C2CCCN2S(=O)(=O)c2cccc3nsnc23)cccc1C(=O)O (centres undefined),-20,12,9,7,2,8
C[C@@H]1CNC(=O)c2c(C(=O)NC3CCN(C(=O)OC(C)(C)C)CC3)ncn21,.,-4,.,.,1,-1
CCCC#Cc1ccc([C@H]2[C@@H](C#N)N(C(=O)C3CCCC3)[C@@H]2CO)cc1,.,-11[16.7 µM],.,.,.,-6
COc1cc2cc(-c3ccc(OC)c(OC)c3C)nc(N)c2cc1OC,.,-32,-4,.,-12,71*
COC(=O)C1=C(C)N(C)C(=NCc2ccc3c(c2)OCO3)NC1c1ccc(C(F)(F)F)cc1 (centres undefined),.,57*,.,.,.,-47
CCCCCCC(=O)N(O)C1CC(=O)N(c2ccc(C)cc2)C1=O (centres undefined),11,?,6,106*,38*,9
O=C(Nc1ccccc1)N1CCc2c([nH]c3ccccc23)C1C(F)(F)F (centres undefined),2,3,3,-2,-1,14
CNC[C@@H]1Oc2ccc(NC(=O)NC(C)C)cc2CC(=O)N([C@H](C)CO)C[C@@H]1C,.,.,.,.,.,14

# Screening data deposited in PubChem BioAssay by several laboratories.
